Results reported in ChEMBL document CHEMBL5104102, “Discovery of FtsZ inhibitors by virtual screening as antibacterial agents and study of the inhibition mechanism” (RSC Med Chem, 2022).
In brackets after ≈: the same amount, converted by molar mass. Each block holds one compound with its values, some of them ahead of it. Activity calls are given as the source filed them. No cut-off for these calls is given here.

Columns and labels:
Bacillus subtilis [1] = assay: Antibacterial activity against Bacillus subtilis 168 assessed as inhibition of bacterial growth incubated for 18 hrs by CLSI protocol based two-fold serial dilution assay; assay type: functional
Summary of the method: (§1)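 B. subtilis 168 or E. coli ATCC 25922 was grown in MHB and tested by CLSI-based broth microdilution. An overnight culture (37 °C, 250 rpm) was diluted tenfold, grown 2 h, and set to 5 × 10^6 CFU mL−1 by A600. Cells were added to two-fold serial compound dilutions (1% DMSO) and incubated 18 h at 37 °C. Read-out was A600, in duplicate. MIC was the lowest concentration giving A600 < 0.1.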

Escherichia coli [2] = assay: Antibacterial activity against Escherichia coli 25922 assessed as inhibition of bacterial growth incubated for 18 hrs by CLSI protocol based two fold serial dilution method; assay type: functional; summary of the method: as §1
Staphylococcus aureus [3] = assay: Antibacterial activity against Staphylococcus aureus 29213 assessed as inhibition of bacterial growth incubated for 18 hrs by CLSI protocol based two fold serial dilution method; assay type: functional
Summary of the method: as §1, with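 “S. aureus” for “B. subtilis 168 or E. coli”, “29213” for “25922”, “CAMHB” for “MHB”, “mL−1.” for “mL−1 by A600.”, “with” for “giving”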

Staphylococcus aureus [4] = assay: Bactericidal activity against methicillin-resistant Staphylococcus aureus BAA 41 assessed as inhibition of bacterial growth incubated for 24 hrs by time-kill assay; assay type: functional
Summary of the method: (§2)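 Time-kill: 3 mL culture at 5 × 10^5 CFU mL−1 exposed to compound at several concentrations or to 1% DMSO control at 37 °C with shaking at 250 rpm, over 24 h. 100 μL samples taken at intervals, diluted as needed, and spread on agar. Colonies counted after 24 h at 37 °C.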

Staphylococcus aureus [5] = assay: Antibacterial activity against methicillin-resistant Staphylococcus aureus ATCC 43300 assessed as inhibition of bacterial growth incubated for 18 hrs by CLSI protocol based two fold serial dilution method; assay type: functional
Summary of the method: (§3)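 CAMHB culture grown overnight at 37 °C with shaking at 250 rpm, diluted 10-fold, and grown 2 h. Inoculum set to 5 × 10^6 CFU mL−1 by A600. Compounds in DMSO were serially diluted two-fold, with 1% DMSO per well. Read at A600 after 18 h at 37 °C. MIC is the lowest concentration giving A600 < 0.1. Run in duplicate.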

Staphylococcus aureus [6] = assay: Synergistic antibacterial activity against methicillin-resistant Staphylococcus aureus BAA 41 assessed as FICI incubated for 18 hrs in presence of methicillin by checkerboard assay; assay type: functional
Summary of the method: (§4)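 Checkerboard: test compound serially diluted two-fold across the plate and methicillin serially diluted down it. Bacteria added at 5 × 10^5 CFU mL−1. Incubated at 37 °C for 16–24 h, then growth read at A600. Untreated-cell columns included. FICI calculated from the combination MICs.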

Staphylococcus aureus [7] = assay: Bactericidal activity against methicillin-resistant Staphylococcus aureus BAA 41 assessed as inhibition of bacterial growth at 4 ug/ml incubated for 24 hrs by time-kill assay; assay type: functional; conditions: dose 4 µg/ml; summary of the method: as §2
Staphylococcus aureus [8] = assay: Antibacterial activity against methicillin-resistant Staphylococcus aureus ATCC 33592 assessed as inhibition of bacterial growth incubated for 18 hrs by CLSI protocol based two fold serial dilution method; assay type: functional; summary of the method: as §3
[9] = target: T1, Cell division protein FtsZ (Staphylococcus aureus) (UniProt P0A031); assay: Inhibition of Staphylococcus aureus FtsZ polymerization assessed as increase in GTPase activity at 5 to 20 ug/ml incubated for 40 mins in presence of GTP by malachite green phosphate assay; conditions: dose 5-20 µg/ml, DDE = dose-dependent effect
T1 sequence (whole entry): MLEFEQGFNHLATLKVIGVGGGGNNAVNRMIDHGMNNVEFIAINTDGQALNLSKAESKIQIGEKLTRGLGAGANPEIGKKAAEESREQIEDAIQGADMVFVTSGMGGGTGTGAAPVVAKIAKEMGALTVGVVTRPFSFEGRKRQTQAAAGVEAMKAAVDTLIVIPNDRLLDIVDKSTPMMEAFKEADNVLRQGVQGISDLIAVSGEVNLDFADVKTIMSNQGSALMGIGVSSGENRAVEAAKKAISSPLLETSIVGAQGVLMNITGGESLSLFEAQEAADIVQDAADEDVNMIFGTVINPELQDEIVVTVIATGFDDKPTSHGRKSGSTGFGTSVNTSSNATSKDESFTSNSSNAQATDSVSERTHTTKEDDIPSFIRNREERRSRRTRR
Summary of the method: (§5)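 Purified S. aureus FtsZ (3 μM) was preincubated with serially diluted compound in 50 mM MOPS pH 6.5 for 30 min at room temperature; 1% DMSO served as control. MgCl2 (5 mM) and KCl (200 mM) were added, and the reaction was started with 250 μM GTP for 10 min at 37 °C. Malachite green reagent was then developed 30 min at 37 °C, and released phosphate was read at A600.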

[10] = Ratio of MBC for bactericidal activity against methicillin-resistant Staphylococcus aureus BAA 41 to MIC for antibacterial activity against methicillin-resistant Staphylococcus aureus BAA 41; assay type: functional
Summary of the method: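 MBC: culture at 5 × 10^5 CFU mL−1 incubated overnight at 37 °C with shaking and compound or 1% DMSO, then diluted ≥10-fold and plated on TSA for 24 h at 37 °C. MBC is the lowest concentration giving ≥99.9% reduction of the initial count. MBC is divided by the broth-dilution MIC (A600 < 0.1 after 18 h).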

Bacillus subtilis [11] = assay: Antibacterial activity against Bacillus subtilis 168 assessed as cell elongation at 0.5 ug/ml incubated for 4 hrs by phase-contrast microscopy; assay type: functional; conditions: dose 0.5 µg/ml
Summary of the method: (§6)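 B. subtilis 168 overnight culture was diluted tenfold into fresh medium and grown 2 h. It was then adjusted to A600 = 0.01, given compound, and incubated 4 h at 37 °C; 1% (v/v) DMSO was the control. Cells were harvested, resuspended in LB, mounted on 1.2% agarose pads and imaged by phase contrast. Lengths of 100 cells per condition were measured to give length distributions and averages.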

Staphylococcus aureus [12] = assay: Antibacterial activity against methicillin-resistant Staphylococcus aureus BAA 44 assessed as inhibition of bacterial growth incubated for 18 hrs by CLSI protocol based two fold serial dilution method; assay type: functional; summary of the method: as §3
Staphylococcus aureus [13] = assay: Antibacterial activity against methicillin-resistant Staphylococcus aureus BAA 41 assessed as inhibition of bacterial growth incubated for 18 hrs by CLSI protocol based two fold serial dilution method; assay type: functional; summary of the method: as §3
Staphylococcus aureus [14] = assay: Bactericidal activity against methicillin-resistant Staphylococcus aureus BAA 41 assessed as inhibition of bacterial growth at 8 ug/ml incubated for 24 hrs by time-kill assay; assay type: functional; conditions: dose 8 µg/ml; summary of the method: as §2
Staphylococcus aureus [15] = assay: Antibacterial activity against methicillin-resistant Staphylococcus aureus BAA 1720 assessed as inhibition of bacterial growth incubated for 18 hrs by CLSI protocol based two fold serial dilution method; assay type: functional; summary of the method: as §3
Staphylococcus aureus [16] = assay: Bactericidal activity against methicillin-resistant Staphylococcus aureus BAA 41 assessed as inhibition of bacterial growth at 2 ug/ml incubated for 24 hrs by time-kill assay; assay type: functional, organism-based; conditions: dose 2.0 µg/ml; summary of the method: as §2
Staphylococcus aureus [17] = assay: Antibacterial activity against methicillin-resistant Staphylococcus aureus ATCC 33591 assessed as inhibition of bacterial growth incubated for 18 hrs by CLSI protocol based two fold serial dilution method; assay type: functional; summary of the method: as §3
Staphylococcus aureus [18] = assay: Bactericidal activity against methicillin-resistant Staphylococcus aureus BAA 41 assessed as inhibition of bacterial growth at 1 ug/ml incubated for 24 hrs by time-kill assay; assay type: functional, organism-based; conditions: dose 1.0 µg/ml; summary of the method: as §2
[19] = target: T2, Cell division protein FtsZ (Bacillus subtilis (strain 168)) (UniProt P17865); assay: Inhibition of GFP-tagged FtsZ in Bacillus subtilis 168 assessed as inhibition of z-ring formation at 0.125 ug/ml incubated for 4 hrs by FM 5-96 dye based super-resolution microscopy; conditions: dose 0.125 µg/ml
T2 sequence (whole entry): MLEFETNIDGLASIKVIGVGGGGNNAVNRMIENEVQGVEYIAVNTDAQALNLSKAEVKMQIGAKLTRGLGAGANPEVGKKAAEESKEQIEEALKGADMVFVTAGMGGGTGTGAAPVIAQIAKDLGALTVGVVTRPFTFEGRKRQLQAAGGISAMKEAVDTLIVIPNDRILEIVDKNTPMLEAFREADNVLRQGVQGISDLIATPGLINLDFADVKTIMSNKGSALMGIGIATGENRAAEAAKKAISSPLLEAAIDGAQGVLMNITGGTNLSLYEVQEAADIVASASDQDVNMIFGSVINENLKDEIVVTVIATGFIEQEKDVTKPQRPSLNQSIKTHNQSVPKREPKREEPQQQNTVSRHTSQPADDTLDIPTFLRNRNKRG
Summary of the method: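 B. subtilis 168 carried an IPTG-inducible FtsZ-GFP plasmid and was grown overnight at 37 °C in LB with 30 μg mL−1 chloramphenicol. It was back-diluted to A600 = 0.01, induced with 40 μM IPTG, and treated with compound for 4 h at 37 °C with shaking. Cells were pelleted, resuspended in PBS and mounted on agarose pads. Membranes were stained with FM 5-96, and FtsZ-GFP localization was imaged by super-resolution microscopy (N-SIM).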

Bacillus subtilis [20] = assay: Antibacterial activity against Bacillus subtilis 168 assessed as cell length at 0.5 ug/ml incubated for 4 hrs by phase-contrast microscopy; assay type: functional; conditions: dose 0.5 µg/ml; summary of the method: as §6
Staphylococcus aureus [21] = assay: Synergistic antibacterial activity against methicillin-resistant Staphylococcus aureus BAA 41 assessed as inhibition of bacterial growth incubated for 18 hrs in presence of methicillin by checkerboard assay; assay type: functional; summary of the method: as §4
Escherichia coli [22] = assay: Synergistic antibacterial activity against Escherichia coli 25922 assessed as inhibition of bacterial growth incubated for 18 hrs in presence of PMBN by checkerboard assay; assay type: functional
Summary of the method: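 E. coli ATCC 25922 was tested in MHB by the broth microdilution format with two-fold serial compound dilutions. Polymyxin B nonapeptide was added to each well at 20 μg mL−1 final before adding bacteria at 5 × 10^5 CFU mL−1. Growth was read by A600.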

[23] = target: T1, Cell division protein FtsZ (Staphylococcus aureus); assay: Inhibition of Staphylococcus aureus FtsZ polymerization assessed as increase in GTPase activity at 1 ug/ml incubated for 40 mins in presence of GTP by malachite green phosphate assay; conditions: dose 1.0 µg/ml; summary of the method: as §5

MIC (Bacillus subtilis [1]): > 128 µg/mL | MIC (Escherichia coli [2]): > 128 µg/mL | MIC (Staphylococcus aureus [3]): > 128 µg/mL
Compound: CCOC(=O)C(CCc1ccccc1)NC(C)C(=O)N1Cc2ccccc2CC1C(=O)O.Cl (stereo not given)

Compound: NC(=O)c1c(F)ccc(OCc2nc3cc(Cl)cnc3s2)c1F
MBC (Staphylococcus aureus [4]): 2 µg/mL (≈ 5.62 µM) | MIC (Staphylococcus aureus [5]): 1 µg/mL (≈ 2.81 µM) | fractional inhibitory concentration index (FICI) (Staphylococcus aureus [6]): 0.52 | Activity (Staphylococcus aureus [7]): 0 log10CFU/ml | MIC (Staphylococcus aureus [8]): 2 µg/mL (≈ 5.62 µM) | inhibition [9]: Dde | Ratio [10]: 2 | Activity (Bacillus subtilis [11]): 33% | MIC (Staphylococcus aureus [12]): 1 µg/mL (≈ 2.81 µM) | MIC (Staphylococcus aureus [13]): 0.5 µg/mL (≈ 1.41 µM) | Activity (Staphylococcus aureus [14]): 0 log10CFU/ml | MIC (Staphylococcus aureus [15]): 1 µg/mL (≈ 2.81 µM) | Activity (Staphylococcus aureus [16]): Active | MIC (Bacillus subtilis [1]): 0.5 µg/mL (≈ 1.41 µM) | MIC (Escherichia coli [2]): > 128 µg/mL | MIC (Staphylococcus aureus [17]): 1 µg/mL (≈ 2.81 µM) | Activity (Staphylococcus aureus [18]): Active | inhibition [19]: Active | Activity (Bacillus subtilis [20]): 135.8 um | MIC (Staphylococcus aureus [3]): 0.5 µg/mL (≈ 1.41 µM) | MIC (Staphylococcus aureus [21]): 0.5 µg/mL | MIC (Escherichia coli [22]): 32 µg/mL | inhibition [23]: 105%

Compound: CCc1cncnc1N1CCN(Cc2nc3cc(C(F)(F)F)ccc3[nH]2)CC1
MIC (Staphylococcus aureus [5]): 32 µg/mL (≈ 82 µM) | fractional inhibitory concentration index (FICI) (Staphylococcus aureus [6]): >1 | MIC (Staphylococcus aureus [8]): 64 µg/mL (≈ 164 µM) | MIC (Staphylococcus aureus [12]): 64 µg/mL (≈ 164 µM) | MIC (Staphylococcus aureus [13]): 64 µg/mL (≈ 164 µM) | MIC (Staphylococcus aureus [15]): 64 µg/mL (≈ 164 µM) | MIC (Bacillus subtilis [1]): 128 µg/mL (≈ 328 µM) | MIC (Escherichia coli [2]): > 128 µg/mL | MIC (Staphylococcus aureus [17]): 64 µg/mL (≈ 164 µM) | MIC (Staphylococcus aureus [3]): 128 µg/mL (≈ 328 µM) | MIC (Staphylococcus aureus [21]): 128 µg/mL | MIC (Escherichia coli [22]): 64 µg/mL

Compound: CN(C)C(=O)[C@H](O)[C@H](Cc1ccccc1)NC(=O)c1cc2cc(Cl)ccc2[nH]1
MIC (Staphylococcus aureus [5]): 32 µg/mL (≈ 80 µM) | MIC (Staphylococcus aureus [8]): > 128 µg/mL | MIC (Staphylococcus aureus [12]): > 128 µg/mL | MIC (Staphylococcus aureus [13]): > 128 µg/mL | MIC (Staphylococcus aureus [15]): > 128 µg/mL | MIC (Bacillus subtilis [1]): 16 µg/mL (≈ 40 µM) | MIC (Escherichia coli [2]): > 128 µg/mL | MIC (Staphylococcus aureus [17]): > 128 µg/mL | MIC (Staphylococcus aureus [3]): > 128 µg/mL

MIC (Bacillus subtilis [1]): > 128 µg/mL | MIC (Escherichia coli [2]): > 128 µg/mL | MIC (Staphylococcus aureus [3]): > 128 µg/mL
Compound: COc1ccccc1S(=O)(=O)Nc1ccc2c(c1)CN(C)C(=O)N2
